Variants at the floor of the assay were thinned out.

B1: tRNA (parent)
chain: GUUCCGUUGGCGUAAUGGUAACGCGUCUCCCUCCUAAGGAGAAGACUGCGGGUUCGAGUCCCGUACGGAACG

This series covers variants of B1. Put plainly: yeast fitness relative to wild type (ratio to wild type); higher = fitter; tRNA-Arg(CCU), competitive growth, 37 C, YPD. Summed up:
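The tRNA-Arg(CCU) gene variants were made by chemical synthesis with a 3% per-site mutation rate at 69 sites and inserted at the native genomic locus of Saccharomyces cerevisiae. After pooling, the strains were competed in YPD at 37°C for 24 hours in six parallel replicates. Gene amplicons from the start population and each end population were read by 100-nucleotide paired-end sequencing, and Darwinian fitness relative to wild type was taken from genotype frequency changes. Genotypes needed ≥ 100 starting reads, and estimates < 0.5 were set to 0.5.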
As to U13C A43U C49U, the yeast fitness amounted to 0.716.

Take C29U A40U A65U: the yeast fitness stood at 0.584.

Consider G25A A36G, for which the yeast fitness worked out at 0.962.

On to C29A A42G, for which the yeast fitness is 0.672.

Take C33U A40C A45C: the yeast fitness is 0.561.

Take U3C A40C: the yeast fitness turned out to be 0.935.

Turning to C5U G17C C30G U59A, the yeast fitness is not above 0.5.

Consider A14C G18C G41C, for which the yeast fitness was found to be 0.662.

As for U59A A65C A70C, the yeast fitness was 0.551.

In the case of C46G G50C, the yeast fitness was determined as 0.949.

On to C34G U35G A40U A42G C61G, for which the yeast fitness was not above 0.5.

In the case of G10A A15C G25A, the yeast fitness turned out to be 0.582.

As to C30G G58A G68A, the yeast fitness amounted to 0.705.

On to A14G U28C A40U, for which the yeast fitness came out at 0.691.

For the variant U8C A20U, the yeast fitness was found to be 0.92.

For the variant U3C C5G C11G A45C, the yeast fitness was not above 0.5.

Regarding C34U C46G, the yeast fitness was 0.705.

With C49A A65U, the yeast fitness stood at 0.962.

As to C11U A15C C27A G39C G48A, the yeast fitness was 0.546.

Take G9A U19C: the yeast fitness was 0.983.

In the case of C33G C34A A43G C55A, the yeast fitness amounted to 0.635.

With C5G A21G A45U G56A, the yeast fitness came to 0.753.

As for C66U G67C, the yeast fitness turned out to be 0.934.

For the variant U19G C29U A40C, the yeast fitness was 0.52.

Take A14U U19A C24U C55G A70U: the yeast fitness came to 0.532.

For G9A C24U G38C G56C, the yeast fitness was not above 0.5.

In the case of A37G A45U C60U A70G, the yeast fitness is not above 0.5.

Turning to A21U C24U C27A U35C A37C A40U G67C, the yeast fitness was not above 0.5.

With U2A A65G, the yeast fitness is 0.938.

As to U7G G41C C49G U59G G63A C66U, the yeast fitness was not above 0.5.

Take C4U A15C C30G A69C: the yeast fitness was not above 0.5.

C30A C31A: the yeast fitness stood at 0.611.

On to U32A A43G U53A G68A, for which the yeast fitness was not above 0.5.

Take A21G A57G: the yeast fitness turned out to be 0.875.

For U2C A45C C46U G68C, the yeast fitness is not above 0.5.

For G17A C22U U28C A57G C61U A69U, the yeast fitness was not above 0.5.

Regarding C4U C11U A15G, the yeast fitness was determined as 0.713.

With G10A C24G G39C C66U, the yeast fitness is not above 0.5.

Consider C5U A14U G48A C66U, for which the yeast fitness was not above 0.5.

As for A14U C30U A42C, the yeast fitness was not above 0.5.

Turning to U7C G25A G41A A42C G50C A70G, the yeast fitness turned out to be 0.569.

G12A A20C C61G C66A: the yeast fitness was not above 0.5.

Take U3C U59C A69C: the yeast fitness was determined as 1.02.

Take G10A A15C G25A C55G U59C C60U G67U: the yeast fitness was not above 0.5.

For the variant G12A C27G A69C, the yeast fitness is not above 0.5.

In the case of C27G C29U A37G A45G C60A G68A, the yeast fitness was not above 0.5.

As to C11U G17C A37G G56C C61A A65G C66G, the yeast fitness was not above 0.5.

For the variant C22G A45C G52C A57U A69C, the yeast fitness is 0.619.

Take G23C C31A A36U A70C: the yeast fitness was determined as 0.557.

Regarding A20G U35A A40C G52A C60A C61G, the yeast fitness worked out at 0.6.

As for A14C C31G, the yeast fitness worked out at 0.502.

Take C5U A40U G56A G67C: the yeast fitness is not above 0.5.

Consider A15U C46U U54C, for which the yeast fitness turned out to be 0.684.

On to A14G U47C, for which the yeast fitness is 0.871.

As for U2G G9C G12A A42C C46A A65U, the yeast fitness was determined as 0.577.

For A14C C49G, the yeast fitness worked out at 0.542.

With G18C G67A, the yeast fitness amounted to 0.728.

Take C27A U35C A57C: the yeast fitness came to 0.619.

G9C G39C A69U: the yeast fitness is not above 0.5.

Consider A15G U16A A20G U28A C30A C33A A36U A69C, for which the yeast fitness was not above 0.5.

Regarding G17C C22G C24A, the yeast fitness was not above 0.5.

On to C49G G52A, for which the yeast fitness came to 0.898.

With C5U C33A A36C A37C A43G, the yeast fitness is not above 0.5.

Regarding C34A U47A C61G, the yeast fitness is not above 0.5.

G6C C31A G68C: the yeast fitness was determined as 0.502.

Turning to G9C A45C, the yeast fitness turned out to be 0.587.

Turning to G9C A45U, the yeast fitness worked out at 0.771.

For the variant A15U U26A A57C, the yeast fitness was not above 0.5.

As to A21G U35A A43U U59C, the yeast fitness was not above 0.5.

On to A21C C22G A42C U47A, for which the yeast fitness is not above 0.5.

Take U3G A43C G48A A70C: the yeast fitness was found to be 0.617.

As to U16A G52A, the yeast fitness is 0.827.

For the variant G6A U13C C27G A37U C60A, the yeast fitness was not above 0.5.

In the case of A21G U32C, the yeast fitness came to 1.03.

Take C5U C30A A42U: the yeast fitness is 0.59.

For U2A A37G C55U, the yeast fitness is not above 0.5.

With A21G C49U G63C, the yeast fitness was not above 0.5.

Regarding G10C G41A C66U, the yeast fitness was not above 0.5.

On to C11A U13G C27G, for which the yeast fitness was not above 0.5.

For the variant U8C U47C, the yeast fitness was found to be 0.913.

For the variant C31G U32G C33U A70G, the yeast fitness is not above 0.5.

As to U16G A37G A45C C61G A69C, the yeast fitness was not above 0.5.

As for C30A G63U U64A, the yeast fitness is not above 0.5.

Consider G25A C29U C49U A65C, for which the yeast fitness is not above 0.5.

Consider A21C C34U U35C, for which the yeast fitness was not above 0.5.

For U28A A40G G51C U54A G58C, the yeast fitness is 0.582.

Turning to A21U C55U A65C, the yeast fitness is not above 0.5.

On to A21C C34G C60A, for which the yeast fitness is not above 0.5.

As to G48C C60G, the yeast fitness turned out to be 0.719.

As for U2A C27U C29U C62U, the yeast fitness is not above 0.5.

G56C G67A A70C: the yeast fitness is 0.527.

As to C5A C34A C46U, the yeast fitness stood at 0.553.

Turning to U26A A40C U64C C66A, the yeast fitness is not above 0.5.

On to G9A C29A C31A A40C G44A U59A, for which the yeast fitness is not above 0.5.

On to U7G C11G C34U G41A A65C, for which the yeast fitness was not above 0.5.

With U26C C31A G38C, the yeast fitness was 0.529.

In the case of G10C A14U C31G, the yeast fitness was not above 0.5.

Consider U16A U19A A43C G56A, for which the yeast fitness is not above 0.5.

Turning to C24G C31U C33A G50C, the yeast fitness is not above 0.5.

On to C27U A57G, for which the yeast fitness worked out at 0.959.

Regarding U16C A40U G67A, the yeast fitness was 0.536.

Take U8C U16C A20U C30U G39C A45G A69C: the yeast fitness is not above 0.5.

Turning to A15G A43G U53G G63A, the yeast fitness is not above 0.5.

Consider C4A C22G C29U G68C, for which the yeast fitness is not above 0.5.

Take G17C G56C G68A: the yeast fitness is not above 0.5.

For U26A G48A C49G, the yeast fitness stood at 0.552.

For U3G C46U G68C, the yeast fitness came to 0.607.

For the variant G6A A15C C60A C62U, the yeast fitness is not above 0.5.

In the case of C4G G17A, the yeast fitness amounted to 0.724.

Consider C11A G12C C33U A43C, for which the yeast fitness was not above 0.5.

With C5U C11U C46G, the yeast fitness was 0.7.

As to U7A C27U C30A A69U, the yeast fitness is not above 0.5.

For U7A C24G A69U, the yeast fitness is not above 0.5.

Take U13C A43U A70C: the yeast fitness turned out to be 0.679.

Consider U13A A70G, for which the yeast fitness came to 0.937.

With C11G G41A G44C C66G, the yeast fitness was not above 0.5.

With C5U C11G C24U A42C, the yeast fitness turned out to be 0.552.

For C4A C11G C31A A42G, the yeast fitness is not above 0.5.

In the case of U54C U64A A69U, the yeast fitness came to 0.698.

Turning to C33U A65C C66U, the yeast fitness came to 0.59.

For U7A U8C G9A U32G A42U, the yeast fitness came to 0.561.

C4U G10A A15C: the yeast fitness amounted to 0.551.

Turning to C30U C60G G67A, the yeast fitness was not above 0.5.

As for C22A C62U A65C, the yeast fitness was 0.663.

As to U59C C66G, the yeast fitness worked out at 0.668.

In the case of G44C C62G, the yeast fitness was found to be 0.644.

On to C5U C24U U32C, for which the yeast fitness is 0.72.

As to C4U A21U U28C G52C A57C, the yeast fitness was not above 0.5.

In the case of U7A C27A U28C C49A, the yeast fitness was determined as 0.622.

Consider U19C C34U A43U A70C, for which the yeast fitness turned out to be 0.572.

As for C22G G25A A37U G39A U47A, the yeast fitness was not above 0.5.

C11A U32A C34A A65C: the yeast fitness is not above 0.5.

With U2C G18C C30U C61G, the yeast fitness was not above 0.5.

Take G17A G18C A20G G39C: the yeast fitness is not above 0.5.

Turning to A20G C33A G44A C61U, the yeast fitness came out at 0.553.

For U7G C34G, the yeast fitness came to 0.649.

Turning to C24G A43C G48A G58A G68C, the yeast fitness was not above 0.5.

On to C29G A45C A70G, for which the yeast fitness worked out at 0.573.

In the case of A37U C55U C61G A65U A70U, the yeast fitness is not above 0.5.

For the variant U3A C24G, the yeast fitness worked out at 0.645.

For A36C A40U A70U, the yeast fitness is not above 0.5.

For G17A C29U C33U C60G, the yeast fitness came to 0.594.

For G23A G38A A69C, the yeast fitness is not above 0.5.

With A15G C30G, the yeast fitness was found to be 0.631.

Regarding C11G U28A G39A G48A G67C, the yeast fitness was not above 0.5.

U8C G10A A40G A65G G67A: the yeast fitness was not above 0.5.

Take U26C C34A: the yeast fitness was found to be 0.817.

With A21C C27A A37G A45C, the yeast fitness was 0.529.

Turning to A42C A43C A69U, the yeast fitness turned out to be 0.819.

Turning to U8C G23A C29U A45U, the yeast fitness is 0.632.

In the case of G18C G52C, the yeast fitness came to 0.819.

As to C27U C49A U64C G67A, the yeast fitness is not above 0.5.

As to C46U C49U C66U, the yeast fitness was 0.806.

Turning to C4U A15C A37G A40G G68U, the yeast fitness was not above 0.5.

For the variant U3C A37C, the yeast fitness was 0.82.

On to C5A C46A G56C A70G, for which the yeast fitness was not above 0.5.

For C30A C31U A45C C55G C60A, the yeast fitness was not above 0.5.

G10C G12A G25C A37G: the yeast fitness was not above 0.5.

On to U2C U19C A37G, for which the yeast fitness is not above 0.5.

Regarding C5U A40U A57U, the yeast fitness was not above 0.5.

As for G12A A14C C27G C46G A65G, the yeast fitness was not above 0.5.

With C33U U47C, the yeast fitness stood at 0.713.

Turning to C22U C24G A65U, the yeast fitness was not above 0.5.

For the variant A21U C66G, the yeast fitness stood at 0.513.

As to C4G G12A U19C C29G A57G C61A A65C C66U, the yeast fitness was 0.634.

As for A45U G63A, the yeast fitness came to 0.843.

Consider U19C U47C, for which the yeast fitness was found to be 0.905.

The values are drawn from the RNAGym collection of RNA variant scans (doi:10.1126/science.aae0568).
